The full list was thinned out, with hits kept by preference.
MPTP block: permeability transition pore inhibition; isolated mouse mitochondria, Ca2+ swelling absorbance, 30 min; inhibition, % at 10 µM; 360,000 tested, 1.4% active; AID 602449;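 active = inhibition of 50% or more, scaled per plate between neutral and stimulator controls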
L major viab: Leishmania major promastigote growth inhibition; Leishmania major promastigotes, resazurin fluorescence viability; AID 1063; inhibition, % at 10 µM; 200,000 tested, 9% active; in the data active = inhibition above about 50%;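 note: promastigotes grown with compound for 44 hours at 28 °C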
T cruzi repl: T. cruzi replication inhibition. inhibition, % (no concentration beside the values). AID 1885. 300,000 tested, 1.4% active. T. cruzi beta-gal in NIH3T3, luminescence, 90 h;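 active = mean inhibition across valid replicates above about 55%, limit read from the data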;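 note: signal also drops with host cell toxicity which is not excluded here; higher percent means less beta-gal luminescence so fewer parasites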
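Assay system: NIH/3T3 fibroblasts plus reporter T. cruzi. Amount: NIH/3T3 cells, 5,000 per well. Buffer or medium: DMEM, 2% fetal bovine serum. Doses: compound pinned at 50 nL/well, DMSO. Schedule: ≥90 h infection period, 3 h prior cell attachment. Signal: luminescent β-galactosidase signal after 60 min lysis. Read-out: parasite load inhibition, %.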
Hep lipid drop: modulators of hepatic lipid droplet formation; AML12 mouse hepatocytes, oleate lipid droplets, BODIPY imaging; 240,000 tested, 0.4% active; inhibition, % at 6.5 µM;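 active = lipid droplet intensity inhibited by at least 50%, with more than 500 cells counted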
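Test system: AML12 hepatocytes (mouse); reagent: oleate loading, 100 µM; dosing: one dose, 6.5 µM compound; incubation: overnight exposure; signal: fluorescence imaging, 20x objective, two fields per well; read-out basis: % inhibition of corrected integrated BODIPY droplet signal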
Redox H2O2 prof: compounds producing H2O2 with reducing agent – biochemical, NIH compound library profiling, artefact control for MLSCN library redox annotation, primary screen; DTT-dependent redox cycling H2O2, phenol red/HRP absorbance; 100% = 100 µM peroxide control, 0% = buffer; activation, % at 10 µM; 200,000 tested, 0.03% active; AID 878;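 active = activation of at least 50% relative to the plate's high and low controls in the primary single-dose screen; inactive = activation below 50%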;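 note: compound incubated with DTT at 0.8 mM final as the reducing agent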
Large screens that a line does not name were inactive.

Cc1cc(/C=N\NC(=O)CC(=O)NC2CCCCC2)c(C)n1-c1cccc(Cl)c1Cl	L major viab 95
CCCn1c(SCC(=O)c2c(C)[nH]c(C)c2C(=O)OCC)nc2ccccc21	L major viab 63.5 (no result: Redox H2O2 prof)
O=C(Oc1cc(Cl)cc(Cl)c1)c1cnc2n(c1=O)CCS2	none (no result: L major viab, Redox H2O2 prof)
Cc1ccc(NC(=O)C2CCN(S(=O)(=O)c3ccc4c(c3)OCCO4)CC2)nc1	none (no result: L major viab, Hep lipid drop, Redox H2O2 prof)
COc1ccccc1CC(=O)Nc1ccc(OC)c(OC)c1	none
CCc1cccc2c(C(=O)CN3C(=O)NC(C)(c4cccc5ccccc45)C3=O)c[nH]c12 (centres undefined)	L major viab 62.9, T cruzi repl 66.2
Nc1c(-c2ccccc2)c(CSc2nc3ccccc3[nH]2)nn1-c1cccc(Cl)c1	L major viab 98, T cruzi repl 66
O=C1NC[C@@H](CCCCN2C[C@H](Cc3ccc(O)cc3)N(CCC3CCCCC3)C(=O)C2=O)N(CC2CCCCC2)C1=O	none (no result: L major viab, T cruzi repl, Hep lipid drop, Redox H2O2 prof)
COC(=O)c1cc2c(-c3ccccc3)cc3ccccn3c-2c1C(=O)OC	L major viab 88 (no result: Hep lipid drop)
NC(=O)C1CCN(C(=O)/C(=C/c2ccccc2)NC(=O)c2ccccc2)CC1	none (no result: L major viab, Redox H2O2 prof)
COc1ccc(NC(=O)Oc2cc(C)ccc2C(C)C)cc1	none (no result: L major viab, Redox H2O2 prof)
CN1C(c2ccc(F)cc2)=CS/C1=C(\C#N)c1nnc2n1-c1ccccc1SC2	L major viab 79 (no result: Hep lipid drop)
Cc1ccc(Cn2nnnc2CN2CCC(O)(c3cccnc3)CC2)cc1	L major viab 53
COc1ccc(N2CCN(c3nc(NCCO)nc(N4CCOCC4)n3)CC2)cc1	none
Cc1ccc(C)c(OCc2cc(C(=O)NC(c3ccccn3)C(F)(F)F)no2)c1 (centres undefined)	none (no result: L major viab, Redox H2O2 prof)
CCOc1cccc(-c2c(C(=O)N/N=C/c3ccoc3)nnn2-c2nonc2N)c1	none (no result: L major viab, Redox H2O2 prof)
CC(NC(=O)COC(=O)CCN1C(=O)C2CC=CCC2C1=O)c1ccc(Br)cc1 (centres undefined)	none (no result: L major viab, T cruzi repl, Hep lipid drop, Redox H2O2 prof)
Cc1ccc(C)c(-n2nnnc2Sc2nnnn2-c2ccccc2)c1	L major viab 98 (no result: Hep lipid drop)
Cc1cc(C2=NNC(=NC3CC3)SC2)c(C)n1-c1ccccc1F	L major viab 76.7 (no result: Redox H2O2 prof)
COC(=O)c1ccccc1Oc1ccc(NC(=O)CCCl)cc1	none
COc1cc(NC(=O)c2cccs2)c(C(=O)OCC(=O)c2cc(C)n(-c3ccc(F)cc3)c2C)cc1OC	L major viab 90
COc1ccc(-c2csc(NC(=O)C3CCCCN3S(=O)(=O)c3ccccc3)n2)cc1 (centres undefined)	L major viab 70 (no result: Hep lipid drop)
c1cnc2ccc(C(c3nnnn3C3CCCCC3)N3CCCCC3)cc2c1 (centres undefined)	none
O=C(N/N=C/c1ccc2cccnc2c1)c1nc2ccccc2c(=O)[nH]1	none (no result: L major viab, Redox H2O2 prof)
COc1ccc(S(=O)(=O)NC(Cc2cnc[nH]2)C(=O)O)cc1 (centres undefined)	L major viab 51
CCCOC(=O)c1ccc(Oc2cn[nH]c2-c2ccc(O)cc2O)cc1	none (no result: L major viab, Redox H2O2 prof)
Cc1ccc(NC(=S)/N=C(\N)Nc2nc(C)c3cc(C)ccc3n2)c(C)c1	none
CCOC(=O)c1c(S(=O)(=O)NCC(=O)Nc2cc(C)ccc2OC)c(C)n(C)c1C	none (no result: L major viab, Redox H2O2 prof)
Cc1ccc(NC(=O)c2ccccc2)cc1	none (no result: Hep lipid drop)
O=C(NN1CCOCC1)c1ccc(Cl)s1	none
CCOc1cccc(CN2CCCC(N3CCc4cc(OC)c(OC)cc4C3)C2)c1O (centres undefined)	T cruzi repl 65 (no result: L major viab, Redox H2O2 prof)
CN1CCCC(CC2Oc3ccccc3Sc3ccccc32)C1 (centres undefined)	L major viab 100.1
CCOC(=O)c1c(C)n(C)c2ccc(OCC(O)CN(CC)CC)cc12 (centres undefined)	L major viab 99 (no result: Hep lipid drop)
Cc1ccc(S(=O)(=O)N(CC(=O)N2CCN(c3ccc(F)cc3)CC2)C2CCCCC2)cc1	L major viab 59 (no result: Hep lipid drop)
COc1c(F)c(F)c(C(=O)Nc2ccc(NC(=O)Cc3ccccc3)cc2)c(F)c1F	none
Cc1ccc(NC(=O)[C@@H](NC(=O)c2cccc(S(=O)(=O)N3CCOCC3)c2)C(C)C)cc1C	L major viab 76.1
Cc1ccc(N2CC(C(=O)OCC(=O)Nc3ccc(Cl)cc3)CC2=O)cc1 (centres undefined)	none (no result: L major viab, T cruzi repl, Hep lipid drop, Redox H2O2 prof)
C[C@H](CO)N1C[C@H](C)[C@@H](CN(C)S(C)(=O)=O)Oc2ccc(NS(=O)(=O)c3ccccc3)cc2C1=O	none (no result: L major viab, T cruzi repl, Hep lipid drop, Redox H2O2 prof)
CC1CCCC1/C(=N/O)c1ccccc1 (centres undefined)	none (no result: L major viab, Redox H2O2 prof)
CCOC(=O)N/N=C\c1ccc([N+](=O)[O-])o1	L major viab 97.5, T cruzi repl 75.0 (no result: Hep lipid drop)
COc1cccc(C2=NC(C)(C)NC(c3ccccc3O)C2)c1 (centres undefined)	L major viab 96.7 (no result: T cruzi repl, Hep lipid drop)
CN(CCOc1ccc(Cl)cc1)CC(O)c1ccccc1 (centres undefined)	none (no result: L major viab, Redox H2O2 prof)
CC[n+]1c(/C=C(\C)OC)sc2ccccc21	none (no result: T cruzi repl)
CCCS(=O)(=O)NC(=O)C1(C)CCN(C(=O)c2ccc(C(F)(F)F)nc2C)C1 (centres undefined)	none (no result: L major viab, T cruzi repl, Hep lipid drop, Redox H2O2 prof)
CCc1cccc(NC(=O)CNC(=O)N2CC(=O)Nc3ccccc32)c1	none (no result: L major viab, Redox H2O2 prof)
COc1ccccc1NC(=O)/C(=C/c1cccc([N+](=O)[O-])c1)c1ccccc1	L major viab 89.3
CCN(CC)CCCOc1ccc(C)cc1Br	L major viab 94
Cc1ccc(OCCC(=O)OCC(=O)NC2CCS(=O)(=O)C2)cc1 (centres undefined)	none (no result: L major viab, Hep lipid drop, Redox H2O2 prof)
COc1ccccc1NC(=S)NCCc1c[nH]c2ccccc12	none (no result: Hep lipid drop)
Nc1nc(NCCCN2CCOCC2)nc(Nc2ccc(F)cc2)c1[N+](=O)[O-]	L major viab 52
Cc1ccc(NC(=O)Cn2c(=O)oc3ccccc32)c(C)c1	none (no result: L major viab, Redox H2O2 prof)
Cc1cc2c3c(c1)C1(SCC(=O)N1c1ccc(F)cc1)C(=O)N3C(C)(C)CC2C (centres undefined)	L major viab 61
COc1ccc(N2C(=O)CSC23C(=O)N2c4c(cccc43)C(C)=CC2(C)C)cc1 (centres undefined)	L major viab 100 (no result: T cruzi repl)
Nc1cc(C(=O)OCC(=O)NNC(=O)c2cccs2)ccc1Cl	none (no result: L major viab, Hep lipid drop, Redox H2O2 prof)
CC1(C(=O)NS(=O)(=O)c2ccc(C#N)cc2)CCN1C(=O)C1(c2ccc(Cl)cc2)CC1 (centres undefined)	none (no result: L major viab, T cruzi repl, Hep lipid drop, Redox H2O2 prof)
COc1ccc(C(=O)Nc2cc(C)nn2-c2nc3ccccc3[nH]2)c(OC)c1	T cruzi repl 61.5
